Laboratory results from ChEMBL document CHEMBL1131440, “Synthesis and potent antifolate activity and cytotoxicity of B-ring deaza analogues of the nonpolyglutamatable dihydrofolate reductase inhibitor Nalpha-(4-amino-4-deoxypteroyl)-Ndelta-hemiphthaloyl- L-ornithine (PT523)” (J Med Chem, 1998).
pIC50, pKi: −log10 of the molar value.

Tests used:
[1] = Compound was tested for in vitro antitumor activity, using SCC25 human head and neck squamous carcinoma cells; assay type: functional; conditions: SCC-25
Outline: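 Clonogenic assay: SCC25 cells exposed to graded drug concentrations for 72 h at 37 °C, 5% CO2, in DMEM with 10% FBS and hydrocortisone ([…]). Then replated as single cells at drug-dependent densities and grown in drug-free medium 10-14 days. Colonies stained with crystal violet; only colonies of ≥50 cells scored. IC50 is mean ± SD of ≥3 assays on different days.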

[2] = target: T1, Dihydrofolate reductase (Homo sapiens, UniProt P00374); assay: Compound was evaluated for the inhibition of Dihydrofolate reductase at concentration ranged from 0.15-0.50 uM
T1 sequence (P00374 whole entry): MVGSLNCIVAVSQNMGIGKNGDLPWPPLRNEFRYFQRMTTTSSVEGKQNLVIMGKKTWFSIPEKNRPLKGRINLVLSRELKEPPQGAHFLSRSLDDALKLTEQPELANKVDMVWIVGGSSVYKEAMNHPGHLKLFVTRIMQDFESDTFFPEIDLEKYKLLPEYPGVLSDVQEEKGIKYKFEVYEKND

Compound: Nc1nc(N)c2c(Cl)c(CNc3ccc(C(=O)NC(CCCNC(=O)c4ccccc4C(=O)O)C(=O)O)cc3)ccc2n1 (stereo not drawn)
- pIC50 [1]: 9.48
- pKi [2]: 12.96

Compound: Nc1nc(N)c2nc(CNc3ccc(C(=O)NC(CCCNC(=O)c4ccccc4C(=O)O)C(=O)O)cc3)ccc2n1 (stereo not drawn)
- pIC50 [1]: 8.92
- pKi [2]: 12.72

Compound: Cc1c(CNc2ccc(C(=O)NC(CCCNC(=O)c3ccccc3C(=O)O)C(=O)O)cc2)ccc2nc(N)nc(N)c12 (stereo not drawn)
- pIC50 [1]: 9.36
- pKi [2]: 13.00

Compound: Nc1nc(N)c2cc(CNc3ccc(C(=O)NC(CCCNC(=O)c4ccccc4C(=O)O)C(=O)O)cc3)cnc2n1 (stereo not drawn)
- pIC50 [1]: 8.74
- pKi [2]: 12.39
